Reference: ChEMBL document CHEMBL4689842, “EUbOPEN Chemogenomics Library wave 1” (2021)

Legend:
U2OS [1] = experiment: Multiplex assay against U2OS; type: toxicity, cell-based; conditions: human
In short: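 Tubulin, mitochondrial-mass and membrane-permeability phenotypes are per cents of healthy-nucleus cells. Cells were gated by CellPathfinder machine learning into Hoechst high-intensity objects or normal cells, normal cells into healthy, pyknosed or fragmented nuclei, and pyknosed cells into mitotic or apoptotic. Before that, live cells stained at seeding with Hoechst33342, BioTracker Green Microtubule Cytoskeleton Dye, MitoTracker Red and Annexin V Alexa Fluor 680 were imaged on a CQ1 microscope at 37°C and 5% CO2 after compound addition.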

U2OS [2] = experiment: Incucyte cell viability with U2OS; type: toxicity, cell-based; conditions: human, 10 µM, compound concentration 10 uM; also: filed as whole numbers so only -1 and 0 and 1 occur
[3] = 12 h, 1 µM, compound concentration 1 uM, replicate 1
[4] = 12 h, 1 µM, compound concentration 1 uM, replicate 2
[5] = 12 h, 10 µM, compound concentration 10 uM, replicate 1
[6] = 12 h, 10 µM, compound concentration 10 uM, replicate 2
[7] = 24 h, 1 µM, compound concentration 1 uM, replicate 1
[8] = 24 h, 1 µM, compound concentration 1 uM, replicate 2
[9] = 24 h, 10 µM, compound concentration 10 uM, replicate 1
[10] = 24 h, 10 µM, compound concentration 10 uM, replicate 2

Cc1ccc(NC(=O)Nc2cc(C(F)(F)F)ccc2F)cc1Nc1ccc2c(c1)NC(=O)/C2=C\c1ccc[nH]1
Population Apoptotic (%) (U2OS [1]; [3]): 32%
Population Fragmented Nuclei (%) (U2OS [1]; [3]): 15%
Population Healthy Nuclei (%) (U2OS [1]; [3]): 66%
Population Hoechst High Intensity Objects (%) (U2OS [1]; [3]): 2%
Population Membrane Permeable-Phenotype (%) (U2OS [1]; [3]): 87%
Population Mitochondria Different-Phenotype (%) (U2OS [1]; [3]): 7%
Population Mitotic Cells (%) (U2OS [1]; [3]): 68%
Population Normal (%) (U2OS [1]; [3]): 97%
Population Pyknosed Nuclei (%) (U2OS [1]; [3]): 18%
Population Tubulin-Different-Phenotype (%) (U2OS [1]; [3]): 65%
Total Cell Count (U2OS [1]; [3]): 153
Population Apoptotic (%) (U2OS [1]; [4]): 33%
Population Fragmented Nuclei (%) (U2OS [1]; [4]): 24%
Population Healthy Nuclei (%) (U2OS [1]; [4]): 57%
Population Hoechst High Intensity Objects (%) (U2OS [1]; [4]): 12%
Population Membrane Permeable-Phenotype (%) (U2OS [1]; [4]): 91%
Population Mitochondria Different-Phenotype (%) (U2OS [1]; [4]): 18%
Population Mitotic Cells (%) (U2OS [1]; [4]): 66%
Population Normal (%) (U2OS [1]; [4]): 87%
Population Pyknosed Nuclei (%) (U2OS [1]; [4]): 17%
Population Tubulin-Different-Phenotype (%) (U2OS [1]; [4]): 59%
Total Cell Count (U2OS [1]; [4]): 88
Population Apoptotic (%) (U2OS [1]; [5]): 22%
Population Fragmented Nuclei (%) (U2OS [1]; [5]): 2%
Population Healthy Nuclei (%) (U2OS [1]; [5]): 91%
Population Hoechst High Intensity Objects (%) (U2OS [1]; [5]): 2%
Population Membrane Permeable-Phenotype (%) (U2OS [1]; [5]): 11%
Population Mitochondria Different-Phenotype (%) (U2OS [1]; [5]): 22%
Population Mitotic Cells (%) (U2OS [1]; [5]): 77%
Population Normal (%) (U2OS [1]; [5]): 97%
Population Pyknosed Nuclei (%) (U2OS [1]; [5]): 6%
Population Tubulin-Different-Phenotype (%) (U2OS [1]; [5]): 27%
Total Cell Count (U2OS [1]; [5]): 204
Population Apoptotic (%) (U2OS [1]; [6]): 66%
Population Fragmented Nuclei (%) (U2OS [1]; [6]): 8%
Population Healthy Nuclei (%) (U2OS [1]; [6]): 87%
Population Hoechst High Intensity Objects (%) (U2OS [1]; [6]): 11%
Population Membrane Permeable-Phenotype (%) (U2OS [1]; [6]): 5%
Population Mitochondria Different-Phenotype (%) (U2OS [1]; [6]): 29%
Population Mitotic Cells (%) (U2OS [1]; [6]): 33%
Population Normal (%) (U2OS [1]; [6]): 88%
Population Pyknosed Nuclei (%) (U2OS [1]; [6]): 3%
Population Tubulin-Different-Phenotype (%) (U2OS [1]; [6]): 19%
Total Cell Count (U2OS [1]; [6]): 147
Population Apoptotic (%) (U2OS [1]; [7]): 75%
Population Fragmented Nuclei (%) (U2OS [1]; [7]): 14%
Population Healthy Nuclei (%) (U2OS [1]; [7]): 52%
Population Membrane Permeable-Phenotype (%) (U2OS [1]; [7]): 85%
Population Mitochondria Different-Phenotype (%) (U2OS [1]; [7]): 11%
Population Mitotic Cells (%) (U2OS [1]; [7]): 25%
Population Pyknosed Nuclei (%) (U2OS [1]; [7]): 32%
Population Tubulin-Different-Phenotype (%) (U2OS [1]; [7]): 36%
Total Cell Count (U2OS [1]; [7]): 205
Population Apoptotic (%) (U2OS [1]; [8]): 76%
Population Fragmented Nuclei (%) (U2OS [1]; [8]): 31%
Population Healthy Nuclei (%) (U2OS [1]; [8]): 44%
Population Hoechst High Intensity Objects (%) (U2OS [1]; [8]): 4%
Population Membrane Permeable-Phenotype (%) (U2OS [1]; [8]): 94%
Population Mitochondria Different-Phenotype (%) (U2OS [1]; [8]): 12%
Population Mitotic Cells (%) (U2OS [1]; [8]): 23%
Population Normal (%) (U2OS [1]; [8]): 95%
Population Pyknosed Nuclei (%) (U2OS [1]; [8]): 23%
Population Tubulin-Different-Phenotype (%) (U2OS [1]; [8]): 53%
Total Cell Count (U2OS [1]; [8]): 118
Population Apoptotic (%) (U2OS [1]; [9]): 26%
Population Fragmented Nuclei (%) (U2OS [1]; [9]): 2%
Population Healthy Nuclei (%) (U2OS [1]; [9]): 89%
Population Hoechst High Intensity Objects (%) (U2OS [1]; [9]): 1%
Population Membrane Permeable-Phenotype (%) (U2OS [1]; [9]): 8%
Population Mitochondria Different-Phenotype (%) (U2OS [1]; [9]): 22%
Population Mitotic Cells (%) (U2OS [1]; [9]): 73%
Population Normal (%) (U2OS [1]; [9]): 98%
Population Pyknosed Nuclei (%) (U2OS [1]; [9]): 7%
Population Tubulin-Different-Phenotype (%) (U2OS [1]; [9]): 31%
Total Cell Count (U2OS [1]; [9]): 302
Population Apoptotic (%) (U2OS [1]; [10]): 16%
Population Fragmented Nuclei (%) (U2OS [1]; [10]): 6%
Population Healthy Nuclei (%) (U2OS [1]; [10]): 87%
Population Hoechst High Intensity Objects (%) (U2OS [1]; [10]): 8%
Population Membrane Permeable-Phenotype (%) (U2OS [1]; [10]): 7%
Population Mitochondria Different-Phenotype (%) (U2OS [1]; [10]): 32%
Population Mitotic Cells (%) (U2OS [1]; [10]): 83%
Population Normal (%) (U2OS [1]; [10]): 91%
Population Pyknosed Nuclei (%) (U2OS [1]; [10]): 5%
Population Tubulin-Different-Phenotype (%) (U2OS [1]; [10]): 18%
Total Cell Count (U2OS [1]; [10]): 205
Growth Rate (U2OS [2]; 6 h, replicate number 1, timepoint 6 hours): 1
Growth Rate (U2OS [2]; 12 h, replicate number 1, timepoint 12 hours): 0
Growth Rate (U2OS [2]; 12 h, replicate number 2, timepoint 12 hours): 1
Growth Rate (U2OS [2]; 18 h, replicate number 1, timepoint 18 hours): 0
Growth Rate (U2OS [2]; 24 h, replicate number 1, timepoint 24 hours): 0
